Screening data as filed in PubChem.
Sampled rows, rich in hits. Any-hit rate of the full collection: about 1.3%.
RAD52 anneal inh: RAD52 DNA annealing inhibitors, primary screen, biochemical, FRET, single point, set 2. DNA repair protein RAD52 homolog (Homo sapiens), P43351. recombinant RAD52 DNA annealing, FRET fluorescence. inhibition, % at 18.7 µM. 360,000 compounds, 0.46% hits. AID 651710, 2012;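 active = every replicate showing at least 50% inhibition; inconclusive = mean inhibition at least 50% but not in every replicate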
Target sequence (P43351 whole entry, looked up): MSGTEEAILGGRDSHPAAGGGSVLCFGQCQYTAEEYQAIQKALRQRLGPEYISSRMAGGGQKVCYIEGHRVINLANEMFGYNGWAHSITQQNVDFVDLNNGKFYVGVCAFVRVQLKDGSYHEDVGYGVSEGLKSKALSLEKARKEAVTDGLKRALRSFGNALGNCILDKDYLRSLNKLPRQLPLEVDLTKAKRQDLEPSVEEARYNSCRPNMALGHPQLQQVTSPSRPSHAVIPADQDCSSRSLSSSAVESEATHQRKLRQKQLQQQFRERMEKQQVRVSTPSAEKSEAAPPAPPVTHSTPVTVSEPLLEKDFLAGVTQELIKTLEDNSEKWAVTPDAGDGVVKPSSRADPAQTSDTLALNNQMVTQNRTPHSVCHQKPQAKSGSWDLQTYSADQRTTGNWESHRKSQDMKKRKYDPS
PAX8 reporter: inhibitors of PAX8-driven TPO luciferase reporter, primary screen, RMG-I cells, single concentration. SteadyGlo, 24 h. inhibition, % at 12.6 µM. 360,000 compounds, 1.2% hits. AID 652154, 2013;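 active = mean replicate inhibition at least 60% with every replicate also reaching 60%; inconclusive = only one of the two criteria is met; inactive = mean below 60% and not all replicates reaching 60%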;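 note: luciferase light reporting Pax8 driven TPO promoter activity; plate controls were median of neutral control wells for no effect and mitoxantrone controls for full effect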
FN deposition inh: inhibitors of fibronectin matrix deposition, primary screen, AH1F cells, Alexa488-fibronectin fluorescence, plate reader; AH1F fibroblasts, overnight; inhibition, % at 12.6 µM; 350,000 compounds, 0.086% hits; AID 743247, 2014;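 active = mean inhibition across replicates of 30% or more, regardless of how many single replicates reach that level; inconclusive = mean under 30% yet at least half of replicates reach 30%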;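 note: positive control wells lacked labelled fibronectin entirely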
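Assay system: AH1F fibroblasts / Quantity: 10000 cells per well / Medium: DMEM plus 2% serum, read in PBS / Reagent: labelled fibronectin 24 nM / Dosing: single dose, pinned / Times: 1 h cell attachment, overnight exposure to compound and label / Signal: fluorescence, ex 485 nm, em 525 nm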
RAD54 branch: inhibitors of human RAD54 branch migration, primary screen, biochemical, fluorescence, single point; 360,000 compounds, 0.14% hits; DNA repair and recombination protein RAD54-like (Homo sapiens), Q92698; inhibition, % at 10.4 µM; RAD54 Holliday junction branch migration, FAM/BHQ fluorescence;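 active = mean normalized replicate activity at least 40 and at least half of replicates scoring 40 or more; inconclusive = only one of the two criteria met; inactive = mean below 40 and under half of replicates reaching 40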;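 note: 0% = median of neutral control wells and 100% = median of positive control wells; inhibitors cause a drop in the FAM fluorescence signal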
DNA binding: DNA binding of candidate compounds, dose response, artefact control for RAD54 inhibitor project, biochemical, fluorescence polarization, cherry-pick; shares compounds with RAD54 branch; Acridine orange-DNA displacement, 20 min; AC50, µM (series often up to 35 µM), inactives show at the highest dose activity change, negative = DNA binding; 460 compounds, 8% hits;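 active = signal drop giving an AC50 within twice the top valid tested concentration of each sample, actives reach about 35 µM in these data; inactive = activity opposite to expected, plus the rest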;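 note: polarization loss reports compound binding to salmon sperm DNA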
RAD52 DNA ctr: DNA-binding compounds via dye displacement, dose response, artefact control for RAD52 inhibitor project, biochemical, fluorescence polarization, cherry-pick | Salmon sperm DNA/acridine orange FP displacement | AC50, µM | shares compounds with RAD52 anneal inh | 1,000 compounds, 8% hits;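 active = fitted half-maximal concentration for signal loss at or below twice the highest dose tested, in every separate run, actives reach about 64 µM in these data; inconclusive = runs disagree, or flat partial signal loss, or poor fit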
* hit, by the source's call; i = inactive; ? = inconclusive; . = not tested or not shown.

SMILES | RAD52 anneal inh | PAX8 reporter | FN deposition inh | RAD54 branch | others
FC(F)(F)c1ccc2c(c1)NP(=S)(N1CCOCC1)c1nccn1-2 (stereo not drawn) | 7 | . | . | 3
O=C(O)C(O)(c1ccccc1)C1CCCC1 (stereo not drawn) | . | 9 | 33* | -8
COc1cc2c(cc1O)C[C@H]1c3c(cc(O)c(OC)c3-2)CCN1C | 36 | -14 | -3 | 7
COc1ccc2c(c1OC)C(=O)OC2C1c2cc3c(cc2CCN1C)OCO3 (stereo not drawn) | 5 | 12 | 4 | -6
Cc1nccc2c1[nH]c1ccccc12 | 9 | -13 | -4 | ? | DNA binding=-8%
CCC(C)C1NC(=O)C2CCCN2C(=O)C(CC(C)C)OC(=O)CCNC(=O)C(C)N(C)C(=O)C(C(C)C)N(C)C1=O (stereo not drawn) | -3 | 72* | 16 | .
COc1cccc(C(c2nnnn2Cc2ccccc2)N2CCC(n3c(=O)[nH]c4ccccc43)CC2)c1OC (stereo not drawn) | -7 | 91* | -5 | 3
Cc1ccccc1-n1c(O)c(/C=N/N2CCOCC2)c(=O)[nH]c1=S | . | -10 | -1 | 0
COC(=O)C1=C(c2ccc3ccccc3c2)C[C@@H]2CC[C@H]1N2C | -7 | 4 | -10 | 5
O=C(O)c1nn(Cc2ccc(Cl)cc2)c2ccccc12 | -2 | 19 | -10 | 0
CCOc1ccc(-c2c(C)n(-c3ccc(OCC)cc3)c3[n+]2CCCCC3)cc1 | 0 | 87* | 0 | .
COc1ccc(C[C@H]2NC[C@H](O)[C@H]2OC(C)=O)cc1 | -25 | 103* | 18 | 4
Nc1ccc2ccc3cccc[n+]3c2c1 | i | -80 | -13 | i
CCCCN=C[C@]12CCC(O)CC1(O)CCC1[C@@H]2CC[C@]2(C)[C@H](C3C=CC(=O)O3)CCC12O (stereo partly drawn) | 1 | 107* | -14 | -2
c1ccc2c(c1)[nH]c1cnccc12 | 0 | -13 | 0 | 12
COC(=O)C1=C(c2cccc(OC)c2OC)C[C@@H]2CC[C@H]1N2C(=O)N1CCCC1 | -13 | -5 | 0 | 8
C1CCCN(C2CCNCC2)CC1 | 6 | -3 | 14 | -14
O=C(OCC(=O)c1ccc([N+](=O)[O-])cc1)/C(=C/c1ccc(Cl)cc1)NC(=O)c1ccccc1 | -12 | 12 | -4 | .
CN(C)CC#Cc1ccc([C@@H]2[C@@H](CO)N3CCCCN(C(=O)Cc4ccccn4)C[C@@H]23)cc1 | 37 | 3 | -6 | -6
O=[N+]([O-])c1ccc(N2CCOCC2)c2cccnc12 | -11 | -9 | -3 | 13
O=C1NC2C(=CC(O)C(O)C2O)c2cc3c(c(O)c21)OCO3 (stereo not drawn) | -10 | . | 21 | .
CN1CCN(c2ccc(N)cc2)CC1 | . | 4 | . | 97* | DNA binding=-14%
c1cnc(OCCN2CC2)cn1 | -7 | 87* | . | .
O=C1Nc2ccccc2/C1=C/c1cnc[nH]1 | -15 | . | . | .
Oc1cc2c(cc1CN1CCN(c3ccccc3)CC1)CCC2 | . | -11 | -3 | -1
SMILES | RAD52 anneal inh | PAX8 reporter | FN deposition inh | RAD54 branch | others
Cn1ncnc2c(=O)n(C)c(=O)nc1-2 | . | . | . | 72* | DNA binding=7%
O=C1NC2C(=CC(O)C(O)C2O)c2cc3c(cc21)OCO3 (stereo not drawn) | -4 | 123* | 16 | .
O=C(Cc1cccnc1)N1CCCCN2[C@H](CO)[C@H](c3ccc(C#CC4CCCC4)cc3)[C@@H]2C1 | -18 | -23 | . | -7
COc1cc2c(c(OC)c1OC)-c1ccc(O)cc1C(NC(C)=O)CC2 (stereo not drawn) | -10 | 80* | 4 | 0
Cc1ccccc1-c1ccc([C@@H]2[C@@H](CO)N3CCCCN(C(=O)Cc4ccccn4)C[C@@H]23)cc1 | -15 | -2 | . | 6
C[C@H]1C[C@@H](C)C(=O)[C@@H]([C@H](O)CC2CC(=O)NC(=O)C2)C1 | -1 | . | . | -5
O=CC(Br)P(=O)(N1CCOCC1)N1CCOCC1 (stereo not drawn) | -10 | 21 | -2 | -12
O=[N+]([O-])c1ccc(N2CCOCC2)c2c1no[n+]2[O-] | -4 | 98* | 30 | 11
Nc1ccc(CCN2CCCC2)cc1 | 94* | 5 | -4 | ? | DNA binding=6%
COc1ccc(-n2nnnc2C(c2ccccc2)N2CCC(n3c(=O)[nH]c4ccccc43)CC2)cc1 (stereo not drawn) | -7 | 78* | 6 | 2
CCCN1CCc2cc(O)cc3c2[C@H]1Cc1ccc(O)c(O)c1-3 | 96* | 44 | -6 | 63*
Cc1ccc2c(c1)C1CN(C)CCC1N2C(=O)/C(C#N)=C/c1ccc2c(c1)OCO2 (stereo not drawn) | -23 | 0 | -7 | .
O=C(Cc1ccccn1)N1CCCCN2[C@@H](CO)[C@H](c3ccc(-c4ccccc4F)cc3)[C@@H]2C1 | 9 | 67* | . | 4
C[C@]12CC[C@H]3[C@@H](CC[C@]4(O)C[C@@H](O)CC[C@]34C=O)[C@@]1(O)CC[C@@H]2C1=CC(=O)OC1 | 6 | 111* | 4 | -10
CN(C)CC#Cc1ccc([C@@H]2[C@@H](CO)N3CCCCN(C(=O)Cc4ccccn4)C[C@H]23)cc1 | 61* | -6 | -7 | -11
CC(C)CC(NC(=O)CCCNC(=O)CCC(=O)OC1O[C@H]2OC3(C)CC[C@H]4[C@H](C)CCC(C1C)C24OO3)C(=O)O (stereo partly drawn) | -10 | 74* | 2 | -6
CC[N+](C)(CC)CCCCOc1ccc2c(c1)C(=O)c1cc(OCCCC[N+](C)(CC)CC)ccc1-2 | 105* | 6 | -2 | 99* | RAD52 DNA ctr=19µM*
CC(C)(C)c1cc(C=C(C#N)C#N)cc(C(C)(C)C)c1O | -24 | 109* | 15 | 3
O=C1NCN(c2ccccc2)C12CCN(C(c1cccc3ccccc13)c1nnnn1Cc1ccccc1)CC2 (stereo not drawn) | -3 | -7 | . | 2
COc1cc2c(c(OC)c1OC)-c1ccc(O)c(=O)cc1[C@@H](NC(C)=O)CC2 | -18 | 10 | -6 | -11
